“And” between values parts separate entries of the source, which are not always exact repeats. Identical values can stand only once.
Assays:
HsGSK3β = HsGSK3β (Homo sapiens, UniProt P49841); assay: HsGSK3β radiometric Flashplate assay; type: biochemical
TbGSK3 [1] = molecular target: T1, TbGSK3 (Trypanosoma brucei brucei, UniProt Q388M1); assay: Mechanism of inhibition of TbGSK3; type: biochemical; settings: for mechanism of inhibition: versus ATP, saturating GSP2
T1 sequence (Q388M1 1-352): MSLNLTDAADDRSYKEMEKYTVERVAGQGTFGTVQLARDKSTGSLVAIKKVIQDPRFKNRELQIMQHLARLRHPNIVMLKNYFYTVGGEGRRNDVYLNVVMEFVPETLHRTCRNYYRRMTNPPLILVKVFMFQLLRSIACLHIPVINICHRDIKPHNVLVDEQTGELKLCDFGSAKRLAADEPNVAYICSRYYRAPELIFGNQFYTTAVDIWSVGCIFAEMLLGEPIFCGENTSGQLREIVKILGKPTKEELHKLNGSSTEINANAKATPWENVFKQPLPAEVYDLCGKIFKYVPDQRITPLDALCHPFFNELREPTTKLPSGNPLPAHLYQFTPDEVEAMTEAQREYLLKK
Procedure, shortened: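 Rates (CPM) measured at 10 test-compound concentrations × four ATP concentrations, GSP2 phosphopeptide saturating. Lineweaver–Burk plots examined for competitive, mixed or uncompetitive patterns; apparent K_i calculated.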

TbGSK3 [2] = molecular target: T1, TbGSK3; assay: TbGSK3 radiometric Flashplate potency assay; type: biochemical; settings: for IC50: IC50 TbGSK3, Flashplate, 1 μM ATP (<KM); for fold less active than 8 against TbGSK3: compared with compound 8
Procedure, shortened: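 Radiometric streptavidin Flashplate capture of biotinylated phosphoproduct. MBP-fused short TbGSK3 (2.5 nM), 1 μM biotinylated GSP2, 1 μM ATP plus 3.7 KBq [γ-³³P]ATP/well. 10-point titration, 30 μM–0.3 nM final, 1% DMSO. IC50 by four-parameter fit; ligand efficiency = [−RT ln(IC50)]/heavy-atom count.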

76 mammalian kinases = assay: Mammalian kinase selectivity panel, whole panel; type: biochemical; settings: 10 μM
[3] = system: MRC5 (human lung fibroblast) cells; assay: MRC5 proliferation assay; type: cell-based; settings: T. brucei versus MRC5
Procedure, shortened: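 MRC5 human lung fibroblasts, 2×10³ cells/well, grown in MEM with 10% foetal bovine serum. Test compound from 50 μM to 0.5 nM. Incubated 69 h at 37 °C, 5% CO₂. Resazurin added (50 μM final), then a further 4 h under the same conditions. Read by fluorescence.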

CDK2-Cyclin A = CDK2-Cyclin A (Homo sapiens, UniProt P24941); assay: Mammalian kinase selectivity panel; type: biochemical; settings: read-out: inhibition of CDK2
Procedure, shortened: (§1)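 Run by the University of Dundee DSTT mammalian panel, which then held 76 kinases. Test compound screened in duplicate at 10 μM. Each kinase assayed with ATP below its apparent K_M for ATP.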

GSK3 = GSK3 (Homo sapiens, UniProt P49841); assay: Mammalian kinase selectivity panel; type: biochemical; settings: read-out: inhibition of GSK3
GSK3, sequence (P49841 whole entry): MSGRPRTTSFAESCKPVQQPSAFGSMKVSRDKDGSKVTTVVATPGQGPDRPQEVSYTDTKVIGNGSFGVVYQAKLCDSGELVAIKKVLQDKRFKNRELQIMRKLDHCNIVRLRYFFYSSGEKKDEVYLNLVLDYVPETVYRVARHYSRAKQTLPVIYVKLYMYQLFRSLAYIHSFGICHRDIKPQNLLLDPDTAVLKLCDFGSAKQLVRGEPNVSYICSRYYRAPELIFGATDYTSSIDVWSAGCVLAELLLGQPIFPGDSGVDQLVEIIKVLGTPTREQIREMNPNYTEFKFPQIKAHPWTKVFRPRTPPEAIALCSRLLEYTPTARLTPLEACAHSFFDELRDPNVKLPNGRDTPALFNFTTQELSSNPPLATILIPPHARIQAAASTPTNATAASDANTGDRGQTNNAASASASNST
Procedure, shortened: as §1

HsGSK3β, sequence (P49841 whole entry): as above

Nc1nc(NC2CCCCC2)sc1C(=O)c1ccccc1 [Compound 19, (4-Amino-2-(cyclohexylamino)thiazol-5-yl)(phenyl)methanone]
IC50 (HsGSK3β): 2 nM
Ki (TbGSK3 [1]): 250 ± 30 nM
mechanism of inhibition (TbGSK3 [1]): ATP-competitive
IC50 (TbGSK3 [2]): 190 nM and 200 nM
fold less active than 8 against TbGSK3 (TbGSK3 [2]): sixfold

Nc1nc(Nc2ccccc2)sc1C(=O)c1cccc(Br)c1 [Compound 16, (4-Amino-2-(phenylamino)thiazol-5-yl)(3-bromophenyl)methanone]
IC50 (HsGSK3β): 5 nM
IC50 (TbGSK3 [2]): 100 nM

Nc1nc(Nc2ccccc2)sc1C(=O)c1c(F)cccc1F [Compound 14, (4-Amino-2-(phenylamino)thiazol-5-yl)(2,6-difluorophenyl)methanone]
IC50 (HsGSK3β): 5 nM
Ki (TbGSK3 [1]): 50 ± 10 nM
mechanism of inhibition (TbGSK3 [1]): ATP-competitive
IC50 (TbGSK3 [2]): 20 nM

Nc1nc(NCCc2ccccc2)sc1C(=O)c1ccccc1 [Compound 21, (4-Amino-2-(phenethylamino)thiazol-5-yl)(phenyl)methanone]
IC50 (HsGSK3β): 3 nM
IC50 (TbGSK3 [2]): 500 nM

Nc1nc(NCC2CCCCC2)sc1C(=O)c1ccccc1 [Compound 20, (4-Amino-2-((cyclohexylmethyl)amino)thiazol-5-yl)(phenyl)methanone]
IC50 (HsGSK3β): 20 nM
IC50 (TbGSK3 [2]): 700 nM

Cc1cccc(C)c1Nc1nc(N)c(C(=O)c2ccccc2)s1 [Compound 17, (4-Amino-2-((2,6-dimethylphenyl)amino)thiazol-5-yl)(phenyl)methanone]
IC50 (HsGSK3β): 200 nM
IC50 (TbGSK3 [2]): 200 nM
fold less active than 8 against TbGSK3 (TbGSK3 [2]): approximately 10 fold

Cc1ccc(Nc2nc(N)c(C(=O)c3ccccc3)s2)cc1C [Compound 18, (4-Amino-2-((3,4-dimethylphenyl)amino)thiazol-5-yl)(phenyl)methanone]
IC50 (HsGSK3β): 2 nM
IC50 (TbGSK3 [2]): 60 nM

COc1cccc(OC)c1C(=O)c1sc(Nc2ccccc2)nc1N [Compound 15, (4-Amino-2-(phenylamino)thiazol-5-yl)(2,6-dimethoxyphenyl)methanone]
IC50 (HsGSK3β): 2000 nM
IC50 (TbGSK3 [2]): 400 nM
fold less active than 14 against TbGSK3 (TbGSK3 [2]; compared with compound 14): over 10 fold

CC(C)(C)C(=O)c1sc(NC2CCCCC2)nc1N [Compound 22, 1-(4-Amino-2-(cyclohexylamino)thiazol-5-yl)-2,2-dimethylpropan-1-one]
kinases of the panel inhibited at the >90 % level (76 mammalian kinases): did not inhibit any kinase at the >90 % level
selectivity over the human MRC5 cell line [3]: > 150 fold
inhibition at 10 µM (CDK2-Cyclin A): > 70%
inhibition at 10 µM (GSK3): > 70%
IC50 (TbGSK3 [2]): 12000 nM
fold less active than 8 against TbGSK3 (TbGSK3 [2]): ~300 fold
